Assay results from different studies.
Lines come from different studies, so protocols differ.
Target: Serine/threonine-protein kinase Nek3 (NEK3, Homo sapiens, UniProt P51956)
One construct used (P51956 1-506): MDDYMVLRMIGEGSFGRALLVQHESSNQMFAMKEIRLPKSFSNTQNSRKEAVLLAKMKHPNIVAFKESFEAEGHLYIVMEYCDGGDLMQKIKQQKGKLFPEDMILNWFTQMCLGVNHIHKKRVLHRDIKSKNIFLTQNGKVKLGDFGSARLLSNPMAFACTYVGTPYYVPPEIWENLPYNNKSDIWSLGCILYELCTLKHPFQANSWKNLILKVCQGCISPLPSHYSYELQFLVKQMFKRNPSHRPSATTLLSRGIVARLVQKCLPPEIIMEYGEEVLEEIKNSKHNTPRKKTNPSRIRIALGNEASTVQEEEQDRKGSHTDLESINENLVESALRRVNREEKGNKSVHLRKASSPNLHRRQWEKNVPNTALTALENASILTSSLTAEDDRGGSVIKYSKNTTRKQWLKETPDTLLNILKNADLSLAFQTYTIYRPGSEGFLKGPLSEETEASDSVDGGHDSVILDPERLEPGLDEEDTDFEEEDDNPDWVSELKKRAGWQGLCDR

| Compound | assay | setting | quantity | value |
| --- | --- | --- | --- | --- |
| CCCCC(=O)Nc1ccc(-c2ccc3ncn(CCC)c(=O)c3c2)cn1 | binding, competition with immobilised ligand | 0.5 µM | remaining binding | 87% |
| C1=C/COCc2cc(ccc2OCCN2CCCC2)Nc2nccc(n2)-c2cccc(c2)COC/1 | binding | 0.1 µM | remaining binding | 82% |
| C=CC(=O)N1CCC[C@@H](n2nc(-c3ccc(Oc4ccccc4)cc3)c3c(N)ncnc32)C1 | enzyme activity, inhibitor | 1 µM | inhibition | 5% |
| Cc1ccc(NC(=O)c2ccnc(C(F)(F)F)c2)cc1-c1cc(OCCO)nc(N2CCOCC2)c1 | binding | 1 µM | remaining binding | 95% |
| Cc1cc(O)c(-c2ccc([C@@H](C)CN(C)C)cc2)c2c1[nH]c(=O)c1sccc12 | enzyme activity, inhibitor | 0.1 µM | inhibition | -5.15% |
| C=CC(=O)N1CCC([C@@H]2CCNc3c(C(N)=O)c(-c4ccc(Oc5ccccc5)cc4)nn32)CC1 | enzyme activity, inhibitor | 1 µM | inhibition | 44% |
| CC(C)S(=O)(=O)c1ccc2nccc(Nc3ccc4sc(C5CCCC5)nc4c3)c2c1 | enzyme activity, inhibitor | 1 µM | activity vs control | 111% |
| CN1CCN(C(=O)c2ccc(NC(=O)Nc3ccc(N(C)c4ccnc(Nc5ccc(CS(C)(=O)=O)cc5)n4)cc3)cc2)CC1 | binding | 1 µM | remaining binding | 66% |
